EC50, CC50 and selectivity ratio data for six compounds are collected here from ChEMBL document CHEMBL1811839, “Lindenane disesquiterpenoids with anti-HIV-1 activity from Chloranthus japonicus” (J Nat Prod, 2011).

Data set [1] concerns Human immunodeficiency virus 1. In words: Antiviral activity against Human immunodeficiency virus 1 NL 4.3 harboring reverse transcriptase K103N mutant pseudotyped with VSV-G envelope co-transfected with luciferase gene infected in 293T cells assessed as inhibition of HIV1 replication administered 15 mins prior to infection measured after 48 hrs post infection by luciferase assay. The class given is functional, organism-based. The following applies: Human immunodeficiency virus 1, NL 4.3, HEK-293T. The procedure, abridged:
(§1)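 VSV-G plasmid co-transfected with env-deficient pNL4-3.luc.R-E vector (wild-type, RT-K103N or RT-Y181C) into 293T cells by modified Ca3(PO4)2 method; medium changed 16 h post-transfection; virion supernatant harvested 48 h, 0.45 μm filtered, p24 ELISA-quantified and diluted to 0.2 ng p24/mL. Target 293T cells plated 6 × 10^4/well a day before; compounds in DMSO added 15 min before infection; luciferase in lysates read 48 h post-infection; EFV positive control.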

Data set [2] can be described thus: Cytotoxicity against human C8166 cells by MTT assay. It is filed as cell-based. The procedure, abridged:
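MTT assay on C8166 cells yielding CC50.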
A general note: Formazan colour is commonly taken as a measure of viable cells.

Data set [3] concerns Human immunodeficiency virus 1. In words: Antiviral activity against Human immunodeficiency virus 1 assessed as inhibition of virus-induced cytopathic effects by cell based assay. It is filed as functional, organism-based. The procedure, abridged:
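HIV-1 cytopathic-effect inhibition assay yielding EC50; AZT positive control.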
On the technique in general: Protection from cytopathic effect is a common read-out in antiviral testing.

Data set [4] relates to Human immunodeficiency virus 1. In words: Antiviral activity against wild type Human immunodeficiency virus 1 NL 4.3 pseudotyped with VSV-G envelope co-transfected with luciferase gene infected in human 293T cells assessed as inhibition of HIV1 replication administered 15 mins prior to infection measured after 48 hrs post infection by luciferase assay. The class given is functional, organism-based. The following applies: Human immunodeficiency virus 1, NL 4.3, HEK-293T. The procedure, abridged: as §1

For data set [5], the system named is Human immunodeficiency virus 1. In words: Antiviral activity against Human immunodeficiency virus 1 NL 4.3 harboring reverse transcriptase Y181C mutant pseudotyped with VSV-G envelope co-transfected with luciferase gene infected in 293T cells assessed as inhibition of HIV1 replication administered 15 mins prior to infection measured after 48 hrs post infection by luciferase assay. Conditions: Human immunodeficiency virus 1, NL 4.3, HEK-293T. It is filed as functional, organism-based. The procedure, abridged: as §1

The nature of data set [6]: Therapeutic index, ratio of CC50 for against human C8166 cells to EC50 for HIV-1. The class given is cell-based. Conditions: read-out: Ratio CC50/EC50.

For orientation: EC50 means the concentration needed to bring the measured effect to its halfway point. Broadly, the CC50 is the concentration that lowers cell viability or growth by half. Lower therefore signals greater toxicity to the cells. Consider `COC(=O)/C(C)=C1\C(=O)[C@H](O)[C@]2(C)C3=C(C[C@@H]4[C@]5(OC(=O)C6=C5C[C@H]5[C@](O)(COC(=O)/C(C)=C/COC(=O)CCC(=O)OC6)[C@H]6C[C@H]6[C@]45C)[C@H]31)[C@H]1C[C@H]12` [SHIZUKAOL B], for which the EC50 was determined as 470 nM in data set [1], 1.4 nM in data set [3], 220 nM in data set [4] and 500 nM in data set [5]. This compound yielded a CC50 in data set [2] of 20 nM. In addition, the selectivity ratio in data set [6] stood at 14.4.

With `Cc1cn([C@H]2C[C@H](N=[N+]=[N-])[C@@H](CO)O2)c(=O)[nH]c1=O` [ZIDOVUDINE], the selectivity ratio in data set [6] was determined as 1.02e+06.

As for `COC(=O)/C(C)=C1\C(=O)[C@H](O)[C@]2(C)C3=C(C[C@@H]4[C@]5(OC(=O)C6=C5C[C@H]5[C@](O)(COC(=O)/C=C(\C)COC(=O)[C@@H](O)CC(=O)OC6)[C@H]6C[C@H]6[C@]45C)[C@H]31)[C@H]1C[C@H]12` [SHIZUKAOL H], the concentration for a half-maximal effect (EC50) came to 2350 nM in data set [1], 3.3 nM in data set [3], 830 nM in data set [4] and 860 nM in data set [5]. The 50% cytotoxic concentration (CC50) in data set [2] was found to be 22 nM. Besides, the selectivity ratio in data set [6] was determined as 6.67.

On to `O=C1Nc2ccc(Cl)cc2[C@@](C#CC2CC2)(C(F)(F)F)O1` [EFAVIRENZ], for which the 50% effective concentration (EC50) was determined as 24 nM in data set [1] and 2 nM in data set [5].

Turning to `COC(=O)/C(C)=C1\C(=O)[C@H](O)[C@]2(C)C3=C(C[C@@H]4[C@]5(OC(=O)C6=C5C[C@H]5[C@](O)(COC(=O)/C=C(\C)COC(=O)CCC(=O)OC6)[C@H]6C[C@H]6[C@]45C)[C@H]31)[C@H]1C[C@H]12` [SHIZUKAOL F], the 50% effective concentration (EC50) in data set [1] was found to be 3390 nM; in data set [3] it was 4.3 nM; in data set [4], 110 nM; in data set [5], 4050 nM. In data set [2], this compound yielded a half-maximal cytotoxic concentration (CC50) of 47 nM. For the same compound, the selectivity ratio in data set [6] was 10.9.

In the case of `C/C=C(\C)C(=O)OCC1=C2C[C@H]3[C@H](O)[C@H]4C[C@H]4[C@]3(C)[C@@H]3C[C@@]4(O)C5=C(/C(=C(/C)C(=O)OC)C(=O)[C@H](O)[C@@]5(C)[C@@H]5C[C@@H]54)[C@]23OC1=O` [SHIZUKAOL C], the EC50 in data set [1] worked out at 1360 nM; in data set [3], 16 nM; in data set [4] it was 980 nM; in data set [5], 1000 nM. The compound also showed a CC50 in data set [2] of 89 nM. For the same compound, the selectivity ratio in data set [6] turned out to be 5.56.
